As a reminder, the CC50 is the concentration at which the toxic effect on the cells reaches its halfway point. A word on the IC50: it is the concentration that inhibits the measured activity by half. Broadly, the inhibition is how much of the control response was suppressed. As a reminder, the EC50 is the concentration that produces a half-maximal response.

Data set [1] is described as follows: Cytotoxicity against human HepG2(2.2.15) cells assessed as reduction in cell viability after 72 hrs by MTT assay. The data set is classed as cell-based. A digest of the protocol:
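Confluent HepG2 2.2.15 cells exposed to graded compound concentrations for 72 h alongside untreated controls on each plate; viability by MTT uptake, absorbance 490 nm relative to untreated cells; CC50 = concentration killing 50% of cells. Three replicates.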
For orientation: Tetrazolium dyes change colour on reduction, which living cells bring about.

The test system of data set [2] is Hepatitis B virus. In words: Antiviral activity against lamivudine/entecavir resistant HBV harboring reverse transcriptase L180M/M204V/T184L mutant infected in human […] after 72 hrs by RT-PCR method. The class given is functional, organism-based. The method in brief:
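HepG2 cells (2×10^5 per well) were plated, incubated overnight, then transiently transfected for 24 h with a plasmid carrying the full HBV genome with rtL180M + rtM204V + rtT184L. Medium was discarded, cells washed with PBS, then treated across a dose range in fresh medium for 72 h. Intracellular HBV DNA replicative intermediate was quantified by real-time PCR. IC50 is 50% inhibition of DNA replication.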

Data set [3] can be described thus: Selectivity index, ratio of CC50 for human HepG2(2.2.15) cells to IC50 for antiviral activity against HBV infected in human HepG2(2.2.15) cells assessed as inhibition of viral DNA replication. As to conditions: read-out: Ratio CC50/IC50. The class given is toxicity, cell-based. The method in brief: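 SI calculated as CC50 (72 h MTT, HepG2 2.2.15) divided by IC50 for inhibition of HBV DNA replication measured by real-time PCR.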

The nature of data set [4]: Selectivity index, ratio of CC50 for human HepG2(2.2.15) cells to IC50 for antiviral activity against lamivudine/entecavir resistant HBV harboring reverse transcriptase L180M/M204V/T184L mutant infected in human HepG2(2.2.15) cells. The data set is classed as toxicity, cell-based. As to conditions: read-out: Ratio CC50/IC50. A digest of the protocol:
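SI = CC50/IC50. CC50 comes from HepG2 2.2.15 cells grown to confluence and treated for 72 h, with MTT absorbance at 490 nm relative to untreated cells, in triplicate. IC50 comes from mutant-plasmid-transfected HepG2 cells treated for 72 h, with HBV DNA measured by real-time PCR.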

Data set [5] concerns Hepatitis B virus. In words: Antiviral activity against HBV infected in human […] cells assessed as inhibition of viral DNA replication at 100 uM after 72 hrs by RT-PCR method relative to control. The class given is functional. The method in brief: (§1)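 HepG2 cells (2×10^5/well) transfected overnight-plated, 24 h with plasmid carrying wild-type or rtL180M+rtM204V+rtT184L resistant HBV; after PBS wash, fresh medium with lamivudine 100 μM, entecavir 10 μM, or test compounds 1 μM (one at 10 μM) for 72 h; replicative intermediate HBV DNA measured by real-time PCR.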

Data set [6] deals with Hepatitis B virus. In words: Antiviral activity against HBV infected in human HepG2(2.2.15) cells assessed as inhibition of viral DNA replication after 6 days by RT-PCR method. The class given is functional, organism-based. As to conditions: HepG2 2.2.15, 144 h. A digest of the protocol:
(§2)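 HepG2 2.2.15 cells (stable HBV genome; DMEM, 10% FBS, G418 0.38 mg/mL) seeded 2×10^5/well, recovered 24 h, then compound in assay medium (single 20 or 4 μM, or dose series for IC50), medium changed every 2 days; after 6 days HBV DNA extracted and quantified by real-time PCR. Mean ± SD, ≥3 independent experiments in duplicate.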

The subject of data set [7] is Hepatitis B virus. As to the kind of experiment: Antiviral activity against HBV infected in human HepG2(2.2.15) cells assessed as inhibition of intracellular viral pregenomic RNA expression at 1 uM after 6 days by TRIzol reagent based RT-PCR method relative to control. The data set is classed as functional. The note with it: HepG2 2.2.15, 144 h. A digest of the protocol: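 HepG2 2.2.15 cells at 6×10^5 per well treated 6 days at 1 μM; total cellular RNA extracted and intracellular HBV pgRNA quantified by real-time PCR.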

Data set [8] deals with Hepatitis B virus. As to the kind of experiment: Antiviral activity against lamivudine/entecavir resistant HBV harboring reverse transcriptase L180M/M204V/T184L mutant infected in human HepG2 cells assessed as inhibition of viral DNA replication at 100 uM after 72 hrs by RT-PCR method relative to control. The note with it: HepG2, 72 h.
The test system of data set [9] is Hepatitis B virus. As to the kind of experiment: Antiviral activity against HBV infected in human HepG2(2.2.15) cells assessed as inhibition of viral DNA replication at 20 uM after 6 days by RT-PCR method relative to control. The data set is classed as functional. The note with it: HepG2 2.2.15, 144 h. A digest of the protocol: as §2
Data set [10] has as its system Hepatitis B virus. As to the kind of experiment: Antiviral activity against HBV infected in human […] cells assessed as inhibition of viral DNA replication at 1 uM after 72 hrs by RT-PCR method relative to control. The class given is functional. The method in brief: as §1
For data set [11], the system named is Hepatitis B virus. As to the kind of experiment: Antiviral activity against lamivudine/entecavir resistant HBV harboring reverse transcriptase L180M/M204V/T184L mutant infected in human […] cells assessed as inhibition of viral DNA replication at 1 uM after 72 hrs by RT-PCR method relative to control. The data set is classed as functional. A digest of the protocol: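 HepG2 cells (not 2.2.15) were transiently transfected for 24 h with a plasmid carrying the rtL180M + rtM204V + rtT184L mutant HBV genome, alongside wild-type. After a PBS wash, cells received a single concentration (1, 10 or 100 µM) in fresh medium for 72 h. HBV DNA replicative intermediate was measured by real-time PCR and compared with the wild-type group.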

Data set [12] has as its target T1, Protein P (Duck hepatitis B virus (strain Germany/DHBV-3) (DHBV)) (UniProt P0C691).
T1 sequence (whole entry): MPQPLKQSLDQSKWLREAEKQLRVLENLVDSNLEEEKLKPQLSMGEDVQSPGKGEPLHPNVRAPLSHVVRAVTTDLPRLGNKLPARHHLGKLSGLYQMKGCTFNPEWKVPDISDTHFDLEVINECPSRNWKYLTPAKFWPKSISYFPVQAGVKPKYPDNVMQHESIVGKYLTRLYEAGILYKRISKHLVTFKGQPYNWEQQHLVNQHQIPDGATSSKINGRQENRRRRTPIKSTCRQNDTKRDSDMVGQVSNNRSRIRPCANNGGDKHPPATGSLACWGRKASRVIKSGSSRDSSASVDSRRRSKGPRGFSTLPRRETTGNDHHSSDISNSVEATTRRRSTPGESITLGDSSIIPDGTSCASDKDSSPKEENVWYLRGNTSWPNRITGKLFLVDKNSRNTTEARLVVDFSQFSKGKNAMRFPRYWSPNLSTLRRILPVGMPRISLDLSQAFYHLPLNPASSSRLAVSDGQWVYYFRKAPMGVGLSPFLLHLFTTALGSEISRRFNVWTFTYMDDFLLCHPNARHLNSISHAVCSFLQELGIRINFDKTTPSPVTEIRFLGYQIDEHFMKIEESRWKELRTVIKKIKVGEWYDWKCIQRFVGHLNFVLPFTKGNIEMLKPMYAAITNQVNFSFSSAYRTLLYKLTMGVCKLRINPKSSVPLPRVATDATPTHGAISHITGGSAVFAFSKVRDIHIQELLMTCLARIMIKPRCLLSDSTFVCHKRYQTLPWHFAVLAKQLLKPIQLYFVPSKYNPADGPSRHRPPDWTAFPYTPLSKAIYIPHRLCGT
In words: (§3) Inhibition of DHBV reverse transcriptase polymerase activity expressed in reticulocyte system assessed as reduction in elongation of viral minus strand DNA in presence of [alpha32P]DNA. A digest of the protocol:
(§4)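 DHBV polymerase expressed in vitro in reticulocyte lysate; reverse transcriptase activity followed as [α32P]-dNTP incorporation into viral minus-strand DNA, with or without increasing inhibitor concentrations.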

For the next data set, the target named is T2, Protein P (Duck hepatitis B virus (strain Germany/DHBV-3) (DHBV), UniProt P0C691).
T2 sequence (P0C691 whole entry): T1 sequence (whole entry)
The data set is described as §3. The method in brief:
as §4

Data set [13] concerns Hepatitis B virus. In words: Antiviral activity against HBV assessed as inhibition of viral DNA replication. The data set is classed as functional, organism-based. The method in brief: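 HepG2 cells transiently transfected with wild-type HBV genome, or the rtL180M+rtM204V+rtT184L lamivudine/entecavir-resistant mutant, for 24 h, washed, then exposed in dose-dependent manner; after 72 h HBV DNA replicative intermediate extracted and quantified by real-time PCR. IC50 = concentration giving 50% inhibition of DNA replication; mean ± SD of at least three independent experiments, duplicate measurements.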

Bounds are passed on as bounds.

For `Nc1ccn([C@@H]2CS[C@H](CO)O2)c(=O)n1` [LAMIVUDINE], in data set [1], the CC50 at 72 h is greater than 100 µM. Also, the IC50 in the data set with Hepatitis B virus [2] is greater than 100 µM; with Hepatitis B virus [6], less than 0.1 µM. In addition, the selectivity ratio in data set [3] is greater than 1000; in data set [4] it was less than 1. The inhibition at 100 µM with Hepatitis B virus [5] stood at 94.3%; in the data set on Hepatitis B virus [8] it was 19.4%. In addition, the inhibition at 1 µM in the data set with Hepatitis B virus [7] is 0.81%. Moreover, in the data set with Hepatitis B virus [9], the inhibition at 20 µM turned out to be 92.7%.

As for `Cc1cccc(/C(Br)=C(/NC(=O)c2ccccc2)C(=O)N[C@H](CO)Cc2ccccc2)c1`, in data set [1], the half-maximal cytotoxic concentration (CC50) at 72 h was greater than 100 µM. Moreover, the IC50 stood at 0.77 µM with Hepatitis B virus [2] and 0.46 µM in the data set with Hepatitis B virus [6]. In addition, the selectivity ratio is greater than 217 in data set [3] and greater than 130 in data set [4]. Also, the inhibition at 1 µM in the data set on Hepatitis B virus [10] worked out at 61.4%; in the data set on Hepatitis B virus [7], 49.4%; in the data set on Hepatitis B virus [11], 65.9%. The inhibition result in data set [12] was “Dose-dependent effect”. The EC50 on Protein P was 34.2 µM. In the data set on Hepatitis B virus [9], the inhibition at 20 µM amounted to 87.6%.

With `CC(=O)OC[C@H](Cc1ccccc1)NC(=O)[C@H](Cc1ccccc1)NC(=O)c1ccccc1`, in data set [1], the CC50 at 72 h is greater than 100 µM. In addition, the 50% inhibitory concentration (IC50) in the data set with Hepatitis B virus [13] was 11.2 µM. Moreover, in the data set with Hepatitis B virus [9], the inhibition at 20 µM is 60.6%.
